Measurements as given in ChEMBL document CHEMBL3351730, “New N-aryl-N'-(3-(substituted)phenyl)-N'-methylguanidines as leads to potential PET radioligands for imaging the open NMDA receptor” (Bioorg Med Chem Lett, 2015).

Tests used:
[1] = biological target: Glutamate NMDA receptor (Rattus norvegicus) (UniProt P35439+Q00959+Q00960+Q00961+Q62645+Q8VHN2+Q9R1M7); assay: Displacement of [3H]TCP from rat brain NMDA receptor at 1 uM
Method in brief: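 Rat brain membrane suspensions; competition for the PCP site of the NMDA receptor with [3H]TCP as radioligand. Test ligand at 1.0 μM, read-out as percent inhibition of [3H]TCP binding. Values are the mean of two experiments.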

Glutamate NMDA receptor = assay: Displacement of [3H]TCP from rat brain NMDA receptor
Method in brief: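 Rat brain membrane suspensions, PCP site of NMDA receptor; [3H]TCP as radioligand. Ligands first screened at 1.0 μM for inhibition of [3H]TCP binding. Ki determined, also with [3H]TCP, usually when inhibition at 1.0 μM reached 80% or more. Values are the mean from two experiments.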

Compound	inhibition [1] [%]	Ki (Glutamate NMDA receptor) [nM]
CN(C(=N)Nc1cccc2ccccc12)c1cccc(C(F)(F)F)c1	107	18.3
CN(C(=N)Nc1cccc2ccccc12)c1c(F)ccc(Cl)c1F	37.6	–
CSc1cccc(N(C)C(=N)Nc2ccc(Br)c3ccncc23)c1	14.4	–
CN(C(=N)Nc1cccc2ccccc12)c1cccc(OC(F)(F)F)c1	79.2	–
CN(C(=N)Nc1cccc2ccccc12)c1cc(F)cc(Cl)c1	86.8	78.4
C=CSc1cccc(N(C)C(=N)Nc2cccc3ccccc23)c1	88.4	–
CN(C)c1cccc(N(C)C(=N)Nc2cccc3ccccc23)c1	94.6	36.7
CC(=O)c1cccc(N(C)C(=N)Nc2cccc3ccccc23)c1	82.3	152
CSc1cccc(N(C)C(=N)Nc2nccc3ccccc23)c1	25.3	–
CSc1cccc(N(C)C(=N)Nc2cnccc2Br)c1	23.7	–
CN(C(=N)Nc1cccc2ccccc12)c1cccc(Cl)c1F	84	–
CSc1cccc(N(C)C(=N)Nc2cncc3ccccc23)c1	80.7	> 1000
COc1cc(F)cc(N(C)C(=N)Nc2cccc3ccccc23)c1	32.9	–
CSc1cccc(N(C)C(=N)Nc2ccc(Cl)c3ncccc23)c1	8.6	–
CN(C(=N)Nc1cccc2ccccc12)c1ccc(F)c(Br)c1	56.5	–
C=Cc1cccc(N(C)C(=N)Nc2cccc3ccccc23)c1	73.9	–
CN(C(=N)Nc1cccc2ccccc12)c1cc(Br)ccc1F	13.8	–
CSc1cccc(N(C)C(=N)Nc2cccc3cnccc23)c1	91.2	110
CSc1cccc(N(C)C(=N)Nc2ccc(Br)cc2Br)c1	69.7	–
CN(C(=N)Nc1cccc2ccccc12)c1cccc(OC(F)F)c1	66.4	–
CN(C(=N)Nc1cccc2ccccc12)c1cccc(Oc2ccccc2)c1	30	–
CN(C(=N)Nc1cccc2ccccc12)c1cccc(SC(F)(F)F)c1	80	447

Compound	inhibition [1] [%]	Ki (Glutamate NMDA receptor) [nM]
CN(C(=N)Nc1cccc2ccccc12)c1cccc(Cl)c1	69.2	–
CN(C(=N)Nc1cccc2ccccc12)c1ccc(F)c(Cl)c1	65.8	–
CN(C(=N)Nc1cccc2ccccc12)c1cccc(Cc2ccccc2)c1	16.2	–
CSc1cccc(N(C)C(=N)Nc2cccc3ccccc23)c1	93.1	39.8
CSc1cccc(N(C)C(=N)Nc2cccc3ccncc23)c1	73.8	–
CSc1cccc(N(C)C(=N)Nc2ccc3ccccc3c2)c1	3.4	–
CN(C(=N)Nc1cccc2ccccc12)c1ccc(F)c([N+](=O)[O-])c1	0.7	–
CSc1cccc(N(C)C(=N)Nc2cccc3cccnc23)c1	72.2	–
CN(C(=N)Nc1cccc2ccccc12)c1ccc(F)c(C#N)c1	62.1	–
C#Cc1cccc(N(C)C(=N)Nc2cccc3ccccc23)c1	74.3	–
CSc1cccc(N(C)C(=N)Nc2cccc3c(Cl)nccc23)c1	91.7	540
CN(C(=N)Nc1cccc2ccccc12)c1ccc2ccccc2c1	55	–
CN(C(=N)Nc1cccc2ccccc12)c1cccc(OCc2ccccc2)c1	-2.5	–
CN(C(=N)Nc1cccc2ccccc12)c1cccc(I)c1	106	31.9
CN(C(=N)Nc1cccc2ccccc12)c1cccc(CO)c1	20	–
CN(C(=N)Nc1cccc2ccccc12)c1cccc(SCCF)c1	76.7	–
CN(C(=N)Nc1cccc2ccccc12)c1cccc(O)c1	11.9	–
CN(C(=N)Nc1cccc2ccccc12)c1cccc(C#N)c1	62.9	–
CN(C(=N)Nc1cccc2ccccc12)c1cccc(F)c1	36.9	–
Cc1cc(N(C)C(=N)Nc2cccc3ccccc23)ccc1F	46.5	–
CN(C(=N)Nc1cccc2ccccc12)c1cccc(Br)c1	104	53.7
